Laboratory results taken from ChEMBL document CHEMBL1828610, “Novel peptide-specific quantitative structure-activity relationship (QSAR) analysis applied to collagen IV peptides with antiangiogenic activity” (2011).
Activity calls are given as the source filed them. The rule behind the calls is not given here. Square brackets hold non-standard residues; d marks the D form. Peptide text beside a SMILES is read from it. Abu = CC[C@H](N)C(=O)O

Tests used:
[1] = tested on: HUVEC; assay: Antiangiogenic activity in human HUVEC cells assessed as inhibition of cell proliferation at 100 uM after 72 hrs by WST-1-based colorimetric assay; format: functional
Procedure, shortened: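 HUVEC (passages 2–7) plated at 2000 cells/well, peptide 100 μM added in fully supplemented medium to adherent cells for 72 hours; WST-1 then applied in serum-free medium for four hours and absorbance read at 450 nm. Two biological replicates, each mean of three technical replicates; percent inhibition relative to vehicle control.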

[2] = tested on: HUVEC; assay: Antiangiogenic activity in human HUVEC cells assessed as inhibition of cell adhesion at 100 uM upto 3 hrs by migration assay; format: functional
Procedure, shortened: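 HUVEC (passages 2–7, EGM-2, 37°C, 5% CO2) seeded at 25,000 cells/well in single-compartment impedance E-plates with or without peptide at 100 μM; adhesion tracked as change in cell index amplitude over 3 hours. Two biological replicates, each the mean of three same-plate technical replicates; expressed as percent inhibition relative to vehicle control.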

[3] = tested on: HUVEC; assay: Antiangiogenic activity in human HUVEC cells assessed as inhibition of tube structure formation at 100 uM relative to control; format: functional, cell-based
Procedure, shortened: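 Wells coated with reduced growth factor basement membrane matrix, gelled 30 minutes at 37 °C; HUVEC seeded on gel at 15,000 cells/well with or without peptide (100 μM), control receiving equal DMSO vehicle. Incubated overnight at 37 °C, 5% CO2; tube structures imaged by camera on inverted microscope.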

[4] = tested on: HUVEC; assay: Antiangiogenic activity in human HUVEC cells assessed as inhibition of cell migration at 50 uM; format: functional
Procedure, shortened: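 Real-time impedance migration: upper chamber coated with fibronectin (20μg/ml), 45,000 HUVEC/well (passages 2–7) added with or without peptide at 50 μM; fully supplemented medium below as chemoattractant; migration read as cell index from sensors under porous membrane. Duplicate experiments, each averaging three same-plate replicates; percent inhibition versus vehicle control.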

Compound	inhibition at 100 µM [1] [%]	inhibition at 100 µM [2] [%]	inhibition [3]	inhibition at 50 µM [4] [%]
CC[C@H](C)[C@H](NC(=O)[C@H](CC(N)=O)NC(=O)[C@@H](NC(=O)[C@H](Cc1ccccc1)NC(=O)[C@H](C)NC(=O)[C@H](Cc1ccccc1)NC(=O)[C@@H]1CCCN1C(=O)[C@H](CCSC)NC(=O)[C@@H](NC(=O)[C@H](CO)NC(=O)[C@H](Cc1ccccc1)NC(=O)[C@H](CCCNC(=N)N)NC(=O)[C@H](CCCNC(=N)N)NC(=O)[C@@H](N)CC(C)C)[C@@H](C)O)[C@@H](C)CC)C(=O)N[C@@H](CC(N)=O)C(=O)N[C@@H](CC(N)=O)C(=O)N[C@H](C(=O)N[C@H](C(=O)N[C@@H](CC(N)=O)C(=O)N[C@@H](Cc1ccccc1)C(=O)O)[C@@H](C)CC)C(C)C	46.6	94.8	Active	69.3
CC[C@H](NC(=O)[C@H](Cc1ccccc1)NC(=O)[C@H](CCSC)NC(=O)[C@@H](N)Cc1ccccc1)C(=O)N[C@@H](CC(N)=O)C(=O)N[C@H](C(=O)N[C@@H](CC(N)=O)C(=O)N[C@@H](CC(N)=O)C(=O)N[C@H](C(=O)N[C@@H](CC)C(=O)N[C@@H](CC(N)=O)C(=O)N[C@@H](Cc1ccccc1)C(=O)O)C(C)C)[C@@H](C)CC (H-FMF[Abu]NINNV[Abu]NF-OH)	28.3	66.2		-16.6
CC[C@H](NC(=O)[C@@H](N)Cc1ccccc1)C(=O)N[C@@H](CC(N)=O)C(=O)N[C@H](C(=O)N[C@@H](CC(N)=O)C(=O)O)[C@@H](C)CC (H-F[Abu]NIN-OH)	8.17	3.45		-23.7
CC[C@H](NC(=O)[C@@H](NC(=O)[C@H](CC(N)=O)NC(=O)[C@H](CC(N)=O)NC(=O)[C@@H](NC(=O)[C@H](CC(N)=O)NC(=O)[C@H](CC)NC(=O)[C@@H](N)Cc1ccccc1)[C@@H](C)CC)C(C)C)C(=O)N[C@@H](CC(N)=O)C(=O)O (H-F[Abu]NINNV[Abu]N-OH)	20.6	77.5		40.4
CC[C@H](NC(=O)[C@H](Cc1ccccc1)NC(=O)[C@H](CCSC)NC(=O)[C@H](C)NC(=O)[C@@H]1CCCN1C(=O)[C@H](CCSC)NC(=O)[C@@H](NC(=O)[C@H](CO)NC(=O)[C@H](Cc1ccccc1)NC(=O)[C@H](CCCNC(=N)N)NC(=O)[C@H](CCCNC(=N)N)NC(=O)[C@@H](N)CC(C)C)[C@@H](C)O)C(=O)N[C@@H](CC(N)=O)C(=O)N[C@H](C(=O)N[C@@H](CC(N)=O)C(=O)N[C@@H](CC(N)=O)C(=O)N[C@H](C(=O)N[C@@H](CC)C(=O)N[C@@H](CC(N)=O)C(=O)N[C@@H](Cc1ccccc1)C(=O)O)C(C)C)[C@@H](C)CC (H-LRRFSTMPAMF[Abu]NINNV[Abu]NF-OH)	65.4	95.6		99.8
CC[C@H](NC(=O)[C@H](Cc1ccccc1)NC(=O)[C@H](C)NC(=O)[C@H](Cc1ccccc1)NC(=O)[C@@H]1CCCN1C(=O)[C@H](CCSC)NC(=O)[C@@H](NC(=O)[C@H](CO)NC(=O)[C@H](Cc1ccccc1)NC(=O)[C@H](CCCNC(=N)N)NC(=O)[C@H](CCCNC(=N)N)NC(=O)[C@@H](N)CC(C)C)[C@@H](C)O)C(=O)N[C@@H](CC(N)=O)C(=O)N[C@H](C(=O)N[C@@H](CC(N)=O)C(=O)N[C@@H](CC(N)=O)C(=O)N[C@H](C(=O)N[C@@H](CC)C(=O)N[C@@H](CC(N)=O)C(=O)N[C@@H](Cc1ccccc1)C(=O)O)C(C)C)[C@@H](C)CC (H-LRRFSTMPFAF[Abu]NINNV[Abu]NF-OH)	63.6	98.3		99.6
CC[C@H](NC(=O)[C@H](C)NC(=O)[C@H](CCSC)NC(=O)[C@H](Cc1ccccc1)NC(=O)[C@@H]1CCCN1C(=O)[C@H](CCSC)NC(=O)[C@@H](NC(=O)[C@H](CO)NC(=O)[C@H](Cc1ccccc1)NC(=O)[C@H](CCCNC(=N)N)NC(=O)[C@H](CCCNC(=N)N)NC(=O)[C@@H](N)CC(C)C)[C@@H](C)O)C(=O)N[C@@H](CC(N)=O)C(=O)N[C@H](C(=O)N[C@@H](CC(N)=O)C(=O)N[C@@H](CC(N)=O)C(=O)N[C@H](C(=O)N[C@@H](CC)C(=O)N[C@@H](CC(N)=O)C(=O)N[C@@H](Cc1ccccc1)C(=O)O)C(C)C)[C@@H](C)CC (H-LRRFSTMPFMA[Abu]NINNV[Abu]NF-OH)	65.1	99.3		99.6
CC[C@H](C)[C@H](NC(=O)[C@H](CC(N)=O)NC(=O)[C@H](CS)NC(=O)[C@H](Cc1ccccc1)NC(=O)[C@H](CCSC)NC(=O)[C@H](Cc1ccccc1)NC(=O)[C@@H]1CCCN1C(=O)[C@H](CCSC)NC(=O)[C@@H](NC(=O)[C@H](CO)NC(=O)[C@H](Cc1ccccc1)NC(=O)[C@H](CCCNC(=N)N)NC(=O)[C@H](CCCNC(=N)N)NC(=O)[C@@H](N)CC(C)C)[C@@H](C)O)C(=O)N[C@@H](CC(N)=O)C(=O)N[C@@H](CC(N)=O)C(=O)N[C@H](C(=O)N[C@@H](CS)C(=O)N[C@@H](CC(N)=O)C(=O)N[C@@H](Cc1ccccc1)C(=O)O)C(C)C (H-LRRFSTMPFMFCNINNVCNF-OH)	67.5	96.2		91
CC[C@H](NC(=O)[C@H](Cc1ccccc1)NC(=O)[C@H](CCSC)NC(=O)[C@H](Cc1ccccc1)NC(=O)[C@@H]1CCCN1C(=O)[C@H](CCSC)NC(=O)[C@@H](NC(=O)[C@H](CO)NC(=O)[C@H](Cc1ccccc1)NC(=O)[C@H](CCCNC(=N)N)NC(=O)[C@H](CCCNC(=N)N)NC(=O)[C@@H](N)CC(C)C)[C@@H](C)O)C(=O)N[C@@H](CC(N)=O)C(=O)N[C@H](C(=O)N[C@@H](CC(N)=O)C(=O)N[C@@H](CC(N)=O)C(=O)N[C@H](C(=O)N[C@@H](CC)C(=O)N[C@@H](CC(N)=O)C(=O)N[C@@H](Cc1ccccc1)C(=O)O)C(C)C)[C@@H](C)CC (H-LRRFSTMPFMF[Abu]NINNV[Abu]NF-OH)	69.7	98.5		97
CC[C@H](NC(=O)[C@@H](NC(=O)[C@H](CC(N)=O)NC(=O)[C@H](CC(N)=O)NC(=O)[C@@H](NC(=O)[C@@H](N)CC(N)=O)[C@@H](C)CC)C(C)C)C(=O)N[C@@H](CC(N)=O)C(=O)N[C@@H](Cc1ccccc1)C(=O)O (H-NINNV[Abu]NF-OH)	24.2	70.8		31.6
CC[C@H](NC(=O)[C@H](Cc1ccccc1)NC(=O)[C@H](CCSC)NC(=O)[C@H](Cc1ccccc1)NC(=O)[C@@H]1CCCN1C(=O)[C@H](CCSC)NC(=O)[C@@H](NC(=O)[C@@H](N)CO)[C@@H](C)O)C(=O)N[C@@H](CC(N)=O)C(=O)N[C@H](C(=O)N[C@@H](CC(N)=O)C(=O)N[C@@H](CC(N)=O)C(=O)N[C@H](C(=O)N[C@@H](CC)C(=O)N[C@@H](CC(N)=O)C(=O)N[C@@H](Cc1ccccc1)C(=O)O)C(C)C)[C@@H](C)CC (H-STMPFMF[Abu]NINNV[Abu]NF-OH)	13.8	6.82		-24.5
H-LNRFSTMPF-OH	6.35	0.32		-16.1
H-LRRFSTMP-OH	7.02	-0.14	Active	-20.1
H-LRRFSTMPFMF-OH	2.97	-2.6		-14.2
H-LRRFSTMPFMFANINNVANF-OH	48.6	98.2		99.6
H-LRRFSTMPFMFGNINNVGNF-OH	25.7	97.8		87.9
H-LRRFSTMPFMFININNVINF-OH	73.2	98.6		92.9
H-LRRFSTMPFMFSNINNVSNF-OH	50.5	98		92.6
H-LRRFSTMPFMFTNINNVTNF-OH	59.1	98.7		96.1
H-LRRFSTMPFMFVNINNVVNF-OH	62.2	95.1	Active	98.8
